Each structure is given as a SMILES string.

The nature of this data set: Toxicity liver stage against HepG2, at 10uM. The class given is cell-based. More on the design: test concentration 10 uM, cell line HepG2-A16-CD81EGFP. Particulars: human, HepG2-A16-CD81EGFP cells; read-out: INHIBITION
In short, it runs like this:
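Uninfected HepG2-A16-CD81EGFP cells, 3 × 10^3 per well, 1536-well, plated on prespotted compound at 10 μM final, parasite-free screening media added to match infected plates; puromycin 10 μM positive, DMSO 0.5% negative; run in parallel with 48 h PbLuc assay at 37 °C, 5% CO2; viability by CellTiter-Glo luminescence, normalized to controls.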

As to `CN(Cc1cnn(C)c1)C(=O)c1cc2ccccc2c(=O)[nH]1`, the cytotoxicity at 10 µM is -5.64%. Consider `CC(C)Sc1ccc(C(C)Nc2nc3c(cnn3C)c(=O)[nH]2)cc1` (stereo unspecified), for which the cytotoxicity at 10 µM stood at 21.4%.

As for `CCC(CO)N(Cc1ccccn1)C(=O)c1ccc(F)c(F)c1` (stereo unspecified), the cytotoxicity at 10 µM is -0.273%. Turning to `CC(NC(=O)NCCNc1cnccn1)c1cccs1` (stereo unspecified), the cytotoxicity at 10 µM was -3.79%. On to `CCn1nc2c(cc1=O)CN(Cc1nc(-c3ccco3)no1)CC2`, for which the cytotoxicity at 10 µM was -3.34%. Turning to `COCCCn1ccc(NS(=O)(=O)c2cc(C)c(F)cc2F)n1`, the cytotoxicity at 10 µM is 20.1%. Consider `CN(CC(=O)N1CCC(Oc2ccc(C(F)(F)F)cn2)CC1)S(C)(=O)=O`, for which the cytotoxicity at 10 µM worked out at 1.97%. Regarding `COc1ccc(Cc2nnc(NC(=O)C3CC34CCC4)s2)cc1OC` (stereo unspecified), the cytotoxicity at 10 µM is -2.21%. With `CC1=CCN(S(=O)(=O)c2cccc(C(=O)N3CCOCC3)c2)CC1` the figure was 4.9%. With `Cc1cc(C2CCCN2C(=O)c2cnn(C)c2)on1` (stereo unspecified) the figure was -1.85%.

As to `CCn1c(C)nnc1CN(C)C1CCN(Cc2nccn2C)C1` (stereo unspecified), the cytotoxicity at 10 µM is 17.8%. On to `Cc1c(C(=O)N(C)CC(F)(F)F)nnn1-c1ccc(F)cc1`, for which the cytotoxicity at 10 µM was 7.92%. With `O=C(NCc1ccccn1)C1CN(c2nc3ccccc3s2)CCN1` (stereo unspecified), the cytotoxicity at 10 µM was -42.8%. For `Cc1cccc(CN2CC[C@H]3C[C@H](C)O[C@@H]3C2)n1`, the cytotoxicity at 10 µM was -78.6%. On to `Cc1cc(-c2cnc(N3CCNC(=O)C3)nc2-c2ccoc2C)on1`, for which the cytotoxicity at 10 µM was -25.5%.

As for `Cc1n[nH]c2c1C(c1ccncc1)SCC(=O)N2` (stereo unspecified), the cytotoxicity at 10 µM was found to be 4.96%.

In the case of `CS(=O)(=O)NCCNC(=O)NC1(c2ccc(Cl)cc2)CCC1`, the cytotoxicity at 10 µM was -2.48%.

In the case of `CCC(NC(=O)c1cc(NC(C)=O)ccc1Cl)c1cc(C)ccn1` (stereo unspecified), the cytotoxicity at 10 µM is -16.5%. For `COC(=O)N1CCCC(NC(=O)NCc2ccc(C)nc2)C1` (stereo unspecified), the cytotoxicity at 10 µM was -4.73%. `Cc1csc(CNC(=O)N(C)Cc2ccncc2)n1`: the cytotoxicity at 10 µM was -10.8%. In the case of `CNc1ccc(CC2CCCN(C(=O)c3cncnc3C)C2)nn1` (stereo unspecified), the cytotoxicity at 10 µM was found to be 5.99%.

With `COCC(=O)N1CCC(c2cc(C(F)(F)F)n3ccnc3n2)CC1`, the cytotoxicity at 10 µM stood at 1.44%.

As for `CN(c1ncccc1C#N)C1CCN(Cc2ccncc2)CC1`, the cytotoxicity at 10 µM was -2.86%. On to `COc1ccc(Cc2nnc3n2N=C(C(C)(C)C)CS3)cc1`, for which the cytotoxicity at 10 µM is 10.7%.

In the case of `Cc1ccc2[nH]c(C(=O)N3CCC4(CC3)C(=O)NCCN4C)nc2c1`, the cytotoxicity at 10 µM is 1.43%.

As for `Cc1cncc(C(=O)N2CCCCC2c2nc(C)cs2)c1` (stereo unspecified), the cytotoxicity at 10 µM is -3.66%. Take `CC(C)CS(=O)(=O)NC(=O)c1ccc2c(c1)ncn2C`: the cytotoxicity at 10 µM is -9.94%. With `Cc1cc(F)ccc1N1CCCC(Nc2nccn3cnnc23)C1=O` (stereo unspecified) the figure was -6.62%; with `Cc1ccc2cc(C(=O)N3CCCCC3c3nc[nH]n3)ccc2n1` (stereo unspecified), -5.92%. With `Cc1ccc(CN(CC(=O)NCC2CCOC2)c2ccc(F)cc2)o1` (stereo unspecified) the figure was 9.83%; with `Cc1noc(C)c1CN1C(=O)[C@@H]2CC[C@H]1CN(Cc1ccc(Cl)cc1)C2`, 6.22%. Consider `CCc1nccn1C1CCCN(C(=O)CCCNc2ncccn2)C1` (stereo unspecified), for which the cytotoxicity at 10 µM was -1.3%. `Cc1nc(C2CCCN2CCCS(=O)(=O)c2ccccc2)no1` (stereo unspecified): the cytotoxicity at 10 µM is -4.42%.

With `c1cnc2c(c1)cc([C@@H]1CCCO1)n2CCN1CCCCC1`, the cytotoxicity at 10 µM was -25.9%. In the case of `COc1ccc(CNCC(O)c2cccc(O)c2)cc1Br` (stereo unspecified), the cytotoxicity at 10 µM is -3.86%. Turning to `Cc1ccc(CN(CCCn2ccnc2)Cc2cccs2)s1`, the cytotoxicity at 10 µM is -17.6%. The figure for `O=C(CCc1ccco1)Nc1cccc(S(=O)(=O)C(F)F)c1` is -42.5%; for `c1cncc(C2COC3(CCN(Cc4nccs4)CC3)C2)c1` (stereo unspecified) it is 1.7%; for `CC(C)OCCCNC(=O)CN1C=Nc2ccccc2S1(=O)=O` it is -5.44%.

As to `c1cncc(-c2nccc(CN3CCCC3)n2)c1`, the cytotoxicity at 10 µM amounted to 2.34%. The figure for `CCN(CC)C(CNCc1ccc(C)o1)c1ccco1` (stereo unspecified) is 3.23%.

As to `Cc1cc(NC(=O)c2ccc(N3CCOCC3)c(F)c2)[nH]n1`, the cytotoxicity at 10 µM is -33.9%. The figure for `Cc1n[nH]c(=O)c(C(=O)N2CCN(CCc3cccs3)CC2)c1C` is -6.22%. With `Cc1cccc(C2(O)CCN(C(=O)c3ccc(N(C)C)cc3)CC2)c1C`, the cytotoxicity at 10 µM is -2.96%. For the compound `COc1ccccc1OC1CN(C(=O)C(c2ccc(F)cc2)N(C)C)C1` (stereo unspecified), the cytotoxicity at 10 µM amounted to 1.42%.

For `Cc1n[nH]c(C)c1CCN(C)c1ccc(-c2nc(C3CC3)no2)cn1`, the cytotoxicity at 10 µM came out at 2.08%. As to `c1cnc(OCc2nnc3n2CCN(CC2CC2)C3)nc1`, the cytotoxicity at 10 µM was -1.93%. Consider `Cc1ccc(N2CCCc3sc(C(=O)NCc4ccc(C)o4)nc32)nn1`, for which the cytotoxicity at 10 µM turned out to be 4.93%. In the case of `Oc1cc(C2CCCCN2C2CCCC2)nc(-c2cccnc2)n1` (stereo unspecified), the cytotoxicity at 10 µM is 11.2%. Turning to `CN1CCCN(C(=O)c2cccn2-c2ccc3c(c2)OCCO3)CC1`, the cytotoxicity at 10 µM is 1.03%. As to `Cc1cc(NCc2cc3n(n2)CCCN(C(=O)C2CCC2)C3)ncn1`, the cytotoxicity at 10 µM is -136%. `CNC(=O)[C@H]1C[C@@H]2CN(C(=O)c3cscn3)C[C@@H]2N1S(C)(=O)=O`: the cytotoxicity at 10 µM was -5.17%.

For the compound `c1ccc(Cc2cncc(C3CCCN3C3CCOCC3)n2)cc1` (stereo unspecified), the cytotoxicity at 10 µM was 1.4%. In the case of `Oc1ccc(Cl)cc1CNCc1cccc(C(F)(F)F)c1`, the cytotoxicity at 10 µM is -6.13%. As for `Cc1cnc(C)c(N2CCCC(CO)(Cc3cccc(Cl)c3)C2)n1` (stereo unspecified), the cytotoxicity at 10 µM turned out to be 7.78%. For the compound `Cc1cc(C)cc(C2(C(=O)NCC(C)CN3CCCC3=O)CC2)c1` (stereo unspecified), the cytotoxicity at 10 µM worked out at 1.42%. On to `c1ccc(CN2CCC(CCNc3ncnc4c3CCNCC4)C2)cc1` (stereo unspecified), for which the cytotoxicity at 10 µM is -0.16%. For the compound `CN(C)CCC(Nc1nc(N)nc2c1CCNCC2)c1ccccc1` (stereo unspecified), the cytotoxicity at 10 µM was -4.32%. For `COCc1nnc(NC(=O)c2cn(C(C)C)c3ccc(OC)cc23)s1`, the cytotoxicity at 10 µM is -5.86%. With `Nc1nc2c(c(NCC(c3cccnc3)N3CCOCC3)n1)CCCC2` (stereo unspecified) the figure was -14.9%.

For the compound `Cc1cc(C)n(CC2CCCCN2C(=O)c2ccc(C(N)=O)cc2)n1` (stereo unspecified), the cytotoxicity at 10 µM stood at 3.09%. Consider `CN(C)CCN1CCO[C@H]2CN(C(=O)c3ccsc3)C[C@H]21`, for which the cytotoxicity at 10 µM was 3%. For the compound `Cc1cccnc1CNCC1(O)CCCN(CC(C)(C)C)C1=O` (stereo unspecified), the cytotoxicity at 10 µM is -11.8%. The figure for `Cc1cc(C)c(CNC(=O)NCc2ccc3c(c2)OCCO3)c(=O)[nH]1` is -11.6%; for `CCOCC(=O)N1CCC[C@]2(C[C@@H](OCc3ccncc3)CO2)C1` it is 14.5%. `OCC(O)CSCc1cn(-c2ccc(Cl)c(Cl)c2)nn1` (stereo unspecified): the cytotoxicity at 10 µM was determined as 8.55%. `COc1ncccc1NC(=O)NCC1CCS(=O)(=O)C1` (stereo unspecified): the cytotoxicity at 10 µM is -9.16%. With `CC(=O)N1CCN(C(=O)c2ccc(Sc3ccccn3)cc2)CC1` the figure was 10.7%; with `CCc1noc(CNc2c(F)cccc2-n2cccn2)n1`, -5.14%. In the case of `CNS(=O)(=O)c1ccc(CN2CCN3CCNC(=O)C3C2)cc1` (stereo unspecified), the cytotoxicity at 10 µM is -6.22%. The figure for `Cc1noc(C)c1CN1CCc2cnn(C)c2C1COCC1CC1` (stereo unspecified) is 10.7%.

For the compound `COc1ccc(C(=O)NCCCNc2ccc(C(F)(F)F)cn2)cc1`, the cytotoxicity at 10 µM is -3.87%. As to `CN(CCn1nc2ccccn2c1=O)CC(=O)N(C)C1CCCCC1`, the cytotoxicity at 10 µM is -138%.

For `CCc1cc(N[C@@H](CC(C)C)C(N)=O)n2nc(C)c(C)c2n1`, the cytotoxicity at 10 µM was 7.33%. Take `COc1ccc(C(=O)NCC(=O)N(Cc2ccsc2)C2CC2)cc1OC`: the cytotoxicity at 10 µM was 0.995%. With `CCOc1ncccc1C(=O)N1CCCC1Cn1cc(C)cn1` (stereo unspecified) the figure was 0.787%; with `CN1CC2(CCN(CC3CC3)CC2)COc2ccccc2S1(=O)=O`, -0.697%; with `Nc1cc(C(=O)NC2CCCN(CCCc3ccccc3)C2)ccn1` (stereo unspecified), 8.01%.

As to `COCC(=O)N1CCO[C@]2(CCC[C@H]2COC)C1`, the cytotoxicity at 10 µM was -97.5%. As for `O=C(NCc1ccccc1CO)Nc1ccc2c(c1)CCO2`, the cytotoxicity at 10 µM is 11.4%. As to `CC(C)COC(=O)N1CCCN(C(=O)c2ccnc(N(C)C)c2)CC1`, the cytotoxicity at 10 µM is -15.1%. As to `Cc1cccc(S(=O)(=O)N2C[C@@H]3C[C@H](C(=O)NC4CCC4)[C@H](C2)O3)c1`, the cytotoxicity at 10 µM was -1.74%.

Turning to `CCN(CC(=O)NC)C(=O)Cc1nc(-c2ccco2)oc1C`, the cytotoxicity at 10 µM worked out at 22.8%. As to `COCC(=O)N(C)Cc1nc(N(C)C)ncc1-c1ccncc1`, the cytotoxicity at 10 µM stood at 2.42%. Consider `Cc1nc(CNC(=O)NCCc2ccc(N(C)C)cc2)cs1`, for which the cytotoxicity at 10 µM was -11.6%. Regarding `Cc1cccc(C(C(=O)N2CC(c3cccnc3)C2)N(C)C)c1` (stereo unspecified), the cytotoxicity at 10 µM is -4.8%.

Regarding `Cc1nnc(N2CCCC2)c(C(N)=O)c1C`, the cytotoxicity at 10 µM was determined as 7.19%. On to `COCC1c2c(cnn2C)CCN1C(=O)c1cccn1C` (stereo unspecified), for which the cytotoxicity at 10 µM was -94.1%.

As to `O[C@]12CCNC[C@H]1CN(c1ccnc3ccccc13)CC2`, the cytotoxicity at 10 µM was 8.33%. As to `COc1ccc(CNCC2(COc3cccnc3)C[C@@H](O)[C@@H](O)C2)cc1` (stereo partly specified), the cytotoxicity at 10 µM was -57%. Take `Cn1cc(-c2cnc(-c3ccnn3C)nc2)cc1C(=O)N1CCCC1`: the cytotoxicity at 10 µM came to 4.55%. With `CN1CCCCC[C@@H]2[C@@H]1[C@H](c1ccccc1)CN2C(=O)c1ccccn1`, the cytotoxicity at 10 µM is -24.5%. With `O=S(=O)(N1CCCCC1)N1CCc2nc(C3CCNCC3)ncc2C1` the figure was -4.15%. `O=C(CN1CCCC1Cn1cncn1)NCCC1=CCCCC1` (stereo unspecified): the cytotoxicity at 10 µM was -16.5%.

Consider `COc1cc(CN(C)CCc2ccncc2)c(SC)cc1OC`, for which the cytotoxicity at 10 µM was -2.92%. Regarding `COc1cc(CNCc2ccnc(N3CCCCC3)c2)cc(OC)c1`, the cytotoxicity at 10 µM is 28.9%.

(Values after ChEMBL document CHEMBL4513216, “Probing the Open Global Health Chemical Diversity Library for Multistage-Active Starting Points for Next-Generation Antimalarials” (ACS Infect Dis, 2020).)
